This is an account of results in PubChem BioAssay.

Values without a mark were called inactive. Inconclusive results are not listed. Activity calls are given as the source filed them.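 Rule for the calls, unless noted: active = inhibition over a set limit, the all-compound mean plus 3 SD, in both replicate runs; inconclusive = over that limit in just one replicate run; inactive = at or under that limit in both runs.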

Experiment [1] can be described thus: OD615 S. cerevisiae growth inhibition, permissive medium, pilot counter-assay, permissive growth control for S. cerevisiae lifespan shortening project (AID 705;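 active = growth inhibition above 25% in both replicates, a cutoff set 3 SD above the mean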). Particulars: OD615, 24 h, at 10 µM, stronger effect = higher value. In short, it runs like this:
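System: Engineered DeaD yeast | Buffer or medium: SC raffinose/galactose permissive medium | Doses: 10 µM single dose, 0.25% DMSO | Times: 24 h exposure, 30 °C | Measured by: OD615 turbidity read | Read-out: Yeast growth inhibition indicated by reduced 24 h OD615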

A short description of experiment [2]: Restrictive medium S. cerevisiae growth inhibition, OD615, pilot screen of yeast lifespan reduction project, restrictive growth control (AID 706;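 active = growth inhibition above a set limit, 3 SD over mean compound inhibition, in both replicates, cut at about 43% in these data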;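 note: modified DeaD lifespan yeast strain shifted to restrictive glucose medium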). Particulars: OD615, 48 h, at 10 µM, stronger effect = higher value. The procedure, abridged: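 Assay system: engineered S. cerevisiae DeaD strain; Buffer or medium: CSMM-D glucose medium; Dosing: 10 µM compound, 0.25% DMSO; Times: cell pre-growth 4 h, compound exposure 48 h, 30 °C; Detection: absorbance (optical density) measured at 615 nm.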

A short description of experiment [3]: viability gain of MRP-1-high H69AR cells under doxorubicin, pilot screen, MRP-1 activator project, CellTiter-Glo, duplicate (AID 807;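 active = viability increase at or above a cutoff of the median across tested compounds plus 3 SD, cut at about 8.5% in these data, passing the limit was not always enough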;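 note: compound pretreatment 18-22 h then 72 h combined with doxorubicin; 0% = doxorubicin alone and 100% = vehicle without doxorubicin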). Conditions: H69AR viability with doxorubicin, CellTiter-Glo luminescence; at 10 µM; stronger effect = higher value. For orientation: In ATP-based viability assays light output follows the ATP content of the culture.
The nature of experiment [4]: growth suppression of beta-catenin knockout HCT116, pilot screen, human colon tumor cells (AID 823;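 active = cell viability at or below a set limit in both duplicate runs, the limit being the all-compound median minus 4 SD, cut at about 23% in these data, passing the limit was not always enough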;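 note: 0% = wells killed by 20 µM Hyamine and 100% = untreated DMSO cell wells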). Conditions: CellTiter-Glo, 60 h, at 10 µM, stronger effect = lower value.
Experiment [5] is described as follows: growth suppression of PTEN-deleted HCT116, pilot screen, cell-based, HCT116 clonal line, CellTiter-Glo (AID 824;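 active = viability at or below 27.92% in each of two runs, the all-compound median minus 4 SD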;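 note: 0% = 20 µM Hyamine control and 100% = vehicle cell control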). Particulars: 60 h, at 10 µM, stronger effect = lower value.
Experiment [6] can be described thus: inhibitors of the yeast RAM network, pilot screen, dse1pr::URA3 reporter, 5-FOA selection (AID 869).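 Note: 0% = DMSO wells with no growth and 100% = 10 µM 1-NA-PP1 with full growth; RAM network block rescues cells from 5-FOA so hits raise OD615 growth.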 Conditions: S. cerevisiae dse1pr::URA3 5-FOA growth, OD615, 2 d; at 10 µM; stronger effect = higher value; strain carries analog-sensitive mutant Cbk1 kinase.
Experiment [7] can be described thus: RAM signaling pathway blockade in yeast – S. cerevisiae, Pdr1DBD-CYC8 efflux-inhibited sensitized strain, primary screen (AID 1298;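 active = RAM network inhibition above 8.4% in each of two replicates, 3 SD over the compound average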;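 note: 0% = DMSO untreated cells without growth and 100% = 10 µM 1-NA-PP1 full growth; higher means more yeast growth rescued from 5-FOA killing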). Conditions: S. cerevisiae cbk1-as DSE1-URA3 strain, 5-FOA growth OD615, 2 d; at 50 µM; stronger effect = higher value.

The term viability denotes a read-out of living cells in per cent, often relative to untreated cells. By inhibition is commonly meant the change of the read-out against control, counted positive when it falls. In the case of `CCCN(CCC)CCNC(=O)Cn1cnc2sc(C)c(S(=O)(=O)N3CCOCC3)c2c1=O`, the values for the growth inhibition in experiment [1] and in experiment [2] were -0.07% and -5.45%, respectively. For the same compound, in experiment [3], the viability increase was -2.63%. Besides, the results for the viability in experiment [4] and in experiment [5] were 95.3% and 98%, respectively. Also, the inhibition in experiment [6] was 0.875%. In experiment [7], the RAM network inhibition was 2.96%.
Regarding `c1ccc(CNc2nc3ccccc3n3cnnc23)nc1`, the growth inhibition in experiment [1] is -13.7%; in experiment [2], -8.93%. Moreover, the viability increase in experiment [3] is -1.36%. Also, the results for the viability in experiment [4] and in experiment [5] were 105% and 88.5%, respectively. In addition, in experiment [6], the inhibition is -0.44%. For the same compound, the RAM network inhibition in experiment [7] was 3.37%.
With `C=CC(C)Sc1nc2c(c(=O)n(C)c(=O)n2C)n1Cc1ccccc1Cl` (stereo not drawn), the results for the growth inhibition in experiment [1] and in experiment [2] were -3.12% and -2.02%, respectively. Besides, the viability increase in experiment [3] is -3.37%. Besides, the viability in experiment [4] is 100%; in experiment [5], 99.3%. For the same compound, the inhibition in experiment [6] is 0.785%. Moreover, the RAM network inhibition in experiment [7] is 5.22%.
For the compound `Cc1sc2nc(SCC(=O)NCc3ccco3)n(C)c(=O)c2c1C`, the growth inhibition in experiment [1] was -4.25%; in experiment [2], -12.5%. The viability increase in experiment [3] was -4.96%. The viability in experiment [4] was 105%; in experiment [5], 94.3%. The inhibition in experiment [6] was 2.1%. Besides, the RAM network inhibition in experiment [7] is 3.82%.
Take `COc1ccc(C2NC(=O)NC(O)(C(F)(F)F)C2C(=O)c2ccc(C)cc2)cc1` (stereo not drawn): the growth inhibition in experiment [1] is 6.2%; in experiment [2] it was -7.89%. The viability increase in experiment [3] is -2.35%. Further, the figures for the viability in experiment [4] and in experiment [5] were 100% and 95.1%, respectively. Also, the inhibition in experiment [6] is 0.56%. Moreover, in experiment [7], the RAM network inhibition is -1.03%.
Consider `CCOCCn1c(SCc2ccc(C)cc2)nc2c1c(=O)[nH]c(=O)n2C`, for which the growth inhibition is -5.33% in experiment [1] and 3.62% in experiment [2]. Also, the viability increase in experiment [3] was -3.46%. Also, the viability in experiment [4] was 92.5%; in experiment [5], 95.1%. For the same compound, the inhibition in experiment [6] is 1.49%. Besides, the RAM network inhibition in experiment [7] was 4.28%.
With `CCCCS(=O)(=O)/C=C\C=C/S(=O)(=O)CCCC`, the growth inhibition is 14.9% in experiment [1] and 60% (active) in experiment [2]. Further, in experiment [3], the viability increase was -7.95%. Moreover, the viability in experiment [4] is 1.4% (active); in experiment [5] it was 1.36% (active). Besides, the inhibition in experiment [6] was -0.535%. Further, in experiment [7], the RAM network inhibition was -3.06%.
As for `CCOc1cc(C(=O)NCCN2CCOCC2)cc(OCC)c1OCC`, the values for the growth inhibition in experiment [1] and in experiment [2] were -5.59% and -3.11%, respectively. Moreover, in experiment [3], the viability increase was -3.76%. The viability in experiment [4] is 91.3%; in experiment [5], 96.4%. The inhibition in experiment [6] is -0.045%. Besides, in experiment [7], the RAM network inhibition is 2.61%.
Consider `CCn1c(C2CC(=O)N(Cc3ccccc3)C2)nc2ccccc21` (stereo not drawn), for which the growth inhibition is 7.85% in experiment [1] and 7.52% in experiment [2]. In addition, the viability increase in experiment [3] is -2.06%. Further, the values for the viability in experiment [4] and in experiment [5] were 102% and 91.3%, respectively. Also, the inhibition in experiment [6] is -0.3%. Moreover, the RAM network inhibition in experiment [7] is 4.25%.
For `CCc1ccccc1NC(=O)c1onc(C)c1Cl`, the growth inhibition in experiment [1] was -5.87%; in experiment [2] it was 1.99%. The viability increase in experiment [3] was -0.41%. In addition, the viability in experiment [4] was 108%; in experiment [5], 97.7%. In addition, the inhibition in experiment [6] was 2.18%. In experiment [7], the RAM network inhibition was -1.13%.
As for `O=C(Cn1cc2c(n1)CCCCC2)Nc1ccc(F)cc1F`, the growth inhibition was -4.89% in experiment [1] and 4.12% in experiment [2]. Also, the viability increase in experiment [3] was 0.49%. The viability is 104% in experiment [4] and 97% in experiment [5]. In addition, in experiment [6], the inhibition is 0.55%. Further, in experiment [7], the RAM network inhibition is 2.75%.
In the case of `CCOC(=O)C(C(=O)OCC)=C1OC(=O)c2ccccc21`, the growth inhibition was -11.1% in experiment [1] and -7.16% in experiment [2]. Further, the viability increase in experiment [3] was 0.39%. Further, the viability in experiment [4] was 98.6%; in experiment [5] it was 96.4%. In addition, the inhibition in experiment [6] was 2.19%. Besides, the RAM network inhibition in experiment [7] was 2.35%.
With `CCOc1ccc(NC2CCN(C(C)=O)CC2)cc1`, the growth inhibition in experiment [1] was -12.8%; in experiment [2], -7.46%. Moreover, the viability increase in experiment [3] was 0.27%. Also, the viability in experiment [4] is 95.2%; in experiment [5], 97%. In addition, the inhibition in experiment [6] is 0.625%. The RAM network inhibition in experiment [7] was 6.44%.
In the case of `COc1ccc(CC(=O)Nc2oc(-c3ccccc3)c(-c3ccccc3)c2C#N)cc1OC`, the growth inhibition in experiment [1] was -6.81%; in experiment [2], -2.63%. The viability increase in experiment [3] is -0.77%. The viability is 76.9% in experiment [4] and 68.2% in experiment [5]. In addition, the inhibition in experiment [6] was 1.75%. In addition, in experiment [7], the RAM network inhibition was 8.44%.
Turning to `COCc1cc(=O)n2c(-c3ccc(C)cc3)n[nH]c2n1`, the growth inhibition in experiment [1] is -9.25%; in experiment [2], 6.96%. In addition, the viability increase in experiment [3] is -0.72%. Moreover, the figures for the viability in experiment [4] and in experiment [5] were 95.8% and 92.1%, respectively. In addition, the inhibition in experiment [6] is 2.2%. For the same compound, the RAM network inhibition in experiment [7] is 1.28%.
Take `Cc1nc2c(c(C)nn2-c2ccccc2)c(C)c1Cl`: the growth inhibition in experiment [1] was -4.98%; in experiment [2], -5.5%. The viability increase in experiment [3] is -2.73%. In addition, the viability in experiment [4] is 88.6%; in experiment [5] it was 87.9%. The inhibition in experiment [6] was 3.09%. Also, the RAM network inhibition in experiment [7] is 2.46%.
In the case of `COc1ccc(-n2c(=O)c3ccccc3n(CC(=O)NC3CCCC3)c2=O)c(OC)c1`, the growth inhibition in experiment [1] is -4.38%; in experiment [2], -22%. The viability increase in experiment [3] is -0.98%. The viability is 98.2% in experiment [4] and 96.2% in experiment [5]. The inhibition in experiment [6] was 2.04%. In experiment [7], the RAM network inhibition was 3.21%.
Take `CCOC(=O)C1=C(C)Nc2nc(C)nn2C1c1cc(OC)ccc1OC` (stereo not drawn): the growth inhibition is 3.21% in experiment [1] and 4.81% in experiment [2]. Further, in experiment [3], the viability increase was -1.53%. The viability in experiment [4] is 108%; in experiment [5], 100%. In addition, in experiment [6], the inhibition is -1.1%. Moreover, the RAM network inhibition in experiment [7] was -0.16%.
For the compound `CC(=O)N1CCc2cc(C(=O)CN3CCCCC3)ccc21`, the results for the growth inhibition in experiment [1] and in experiment [2] were -6.58% and -8.28%, respectively. The viability increase in experiment [3] was -2.19%. Further, the figures for the viability in experiment [4] and in experiment [5] were 99% and 94.7%, respectively. In addition, the inhibition in experiment [6] was 0.435%. Moreover, in experiment [7], the RAM network inhibition is 1.91%.
